Measurements published in ChEMBL document CHEMBL1154555, “Antifungal and larvicidal compounds from the root bark of Cordia alliodora” (2000).
Values after ≈ are worked out from the molar mass of the structure shown.

Key:
Candida albicans [1] = test: Antimicrobial activity against sCandida albicans assessed as drug level causing growth inhibition on silica gel TLC plate after 24 hrs; assay type: functional
Summary of the method: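 Agar overlay bioautography: 10 µL of geometric dilutions from 5 mg/mL stocks were spotted on Si gel 60 F254 glass TLC plates. Plates were developed in petroleum ether-EtOAc (1:1) and dried, then overlaid with about 1 mm of molten malt agar carrying about 107 yeast cells/mL. Plates were incubated overnight at 30 °C, moist, then sprayed with MTT (2.5 mg/mL). The read-out was the minimal amount (µg) giving clear spots on purple, with a nystatin reference.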

Cladosporium cucumerinum [2] = test: Antimicrobial activity against Cladosporium cucumerinum assessed as drug level causing growth inhibition on silica gel TLC plate after 2-3 days
Cladosporium cucumerinum [3] = test: Antimicrobial activity against Cladosporium cucumerinum after 24 hrs by agar dilution method; assay type: functional
Summary of the method: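 Geometric dilutions were made in DMSO from 3 mg/mL DMSO stocks and added to Sabouraud agar in sealed 24-well plates, with final DMSO ≤2%. A distilled-water suspension of C. cucumerinum was spread over the agar and incubated 24 h at 30 °C. The read-out was MIC (µg/mL), the average of duplicates, with no-compound growth controls and a nystatin reference.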

Aedes aegypti = test: Larvicidal activity against Aedes aegypti assessed as drug level required to kill instar II larvae after 24 hrs; assay type: functional
Summary of the method: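 Geometric dilutions were made from 5 mg/mL DMSO stocks and added to tubes holding about 20 instar II A. aegypti larvae in tap water, to a final volume of 10 mL. Tubes were kept in darkness at 26-28 °C for 24 h. Larval lethality was scored under lab light, in duplicate.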

Candida albicans [4] = test: Antimicrobial activity against Candida albicans after 24 hrs by agar dilution method; assay type: functional, organism-based

Molecule | Activity (Candida albicans [1]) [µg] | Activity (Cladosporium cucumerinum [2]) [µg] | MIC (Cladosporium cucumerinum [3]) [mg/L] | Activity (Aedes aegypti) [µg/mL] | MIC (Candida albicans [4]) [mg/L]
CC(C)=CCCC(C)(O)/C=C\c1cc(O)ccc1O (stereo not drawn) | >50 | 5 | 15 (≈ 57.2 µM) | >50 | 
NYSTATIN | 0.1 |  | 1 |  | 1
COC(=O)CCc1cc(OC)c(OC)cc1OC | >50 | 5 | 15 (≈ 59 µM) | 12.5 | 
C/C=C\c1cc(OC)c(OC)cc1OC [CIS-ASARONE] |  |  |  | 25 | 
CC1=CC(=O)c2c(O)cccc2C1=O [PLUMBAGIN] |  |  |  | 3 | 
